According to ChEMBL document CHEMBL3217692, “Synthesis and cytotoxicity evaluation of novel pyrido[3,4-d]pyrimidine derivatives as potential anticancer agents” (2012):

Legend:
Assay type in all cases: functional
SK-OV-3 = test: Cytotoxicity against human SKOV3 cells assessed as cell growth at 10 uM after 48 hrs by sulforhodamine B assay relative to control; conditions: SK-OV-3, 48 h, read-out: Activity
Procedure, shortened: (§1)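 Adherent cells were grown in RPMI 1640 with 5% FBS and 2 mM L-glutamine, seeded at 5000–40 000 cells/well by doubling time, and held 24 h at 37 °C, 5% CO2 before drug. Time-zero plates were TCA-fixed. Compound in DMSO, single dose 10 μM, 48 h. Cells were fixed with cold TCA (final 10%, 60 min, 4 °C) and stained with 0.4% SRB. Bound dye was dissolved in 10 mM Tris base and read at 515 nm. Percent growth was derived from time-zero, control and treated absorbances.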

[1] = Cytotoxicity against human NCI-ADR-RES cells assessed as cell growth at 10 uM after 48 hrs by sulforhodamine B assay relative to control; conditions: read-out: Activity; procedure, shortened: as §1
[2] = Cytotoxicity against human OVCAR4 cells assessed as cell growth at 10 uM after 48 hrs by sulforhodamine B assay relative to control; conditions: OVCAR-4, 48 h, read-out: Activity; procedure, shortened: as §1
[3] = Cytotoxicity against human OVCAR3 cells assessed as cell growth at 10 uM after 48 hrs by sulforhodamine B assay relative to control; conditions: OVCAR-3, 48 h, read-out: Activity; procedure, shortened: as §1
[4] = Cytotoxicity against human UACC62 cells assessed as cell growth at 10 uM after 48 hrs by sulforhodamine B assay relative to control; conditions: UACC-62, 48 h, read-out: Activity
Procedure, shortened: (§2)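 NCI-60 single-dose screen. Cells were grown in RPMI 1640 with 5% FBS and 2 mM L-glutamine, seeded at 5000–40 000 cells/well according to doubling time, and pre-incubated 24 h at 37 °C, 5% CO2. Time-zero plates were TCA-fixed at dosing. Compound in DMSO was given at 10 μM for 48 h. Cells were then fixed in cold TCA, stained with 0.4% SRB, solubilised in 10 mM Tris base and read at 515 nm. Growth % was calculated from time-zero, control and treated absorbances.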

SK-MEL-5 = test: Cytotoxicity against human SK-MEL-5 cells assessed as cell growth at 10 uM after 48 hrs by sulforhodamine B assay relative to control; conditions: SK-MEL-5, 48 h, read-out: Activity; procedure, shortened: as §1
SK-MEL-28 = test: Cytotoxicity against human SK-MEL-28 cells assessed as cell growth at 10 uM after 48 hrs by sulforhodamine B assay relative to control; conditions: SK-MEL-28, 48 h, read-out: Activity; procedure, shortened: as §1
SK-MEL-2 = test: Cytotoxicity against human SK-MEL-2 cells assessed as cell growth at 10 uM after 48 hrs by sulforhodamine B assay relative to control; conditions: SK-MEL-2, 48 h, read-out: Activity; procedure, shortened: as §1
MDA-MB-435 = test: Cytotoxicity against human MDA-MB-435 cells assessed as cell growth at 10 uM after 48 hrs by sulforhodamine B assay relative to control; conditions: MDA-MB-435, 48 h, read-out: Activity; procedure, shortened: as §1
SNB-75 = test: Cytotoxicity against human SNB75 cells assessed as cell growth at 10 uM after 48 hrs by sulforhodamine B assay relative to control; conditions: SNB-75, 48 h, read-out: Activity; procedure, shortened: as §1
SNB-19 = test: Cytotoxicity against human SNB19 cells assessed as cell growth at 10 uM after 48 hrs by sulforhodamine B assay relative to control; conditions: SNB-19, 48 h, read-out: Activity; procedure, shortened: as §1
SF-539 = test: Cytotoxicity against human SF539 cells assessed as cell growth at 10 uM after 48 hrs by sulforhodamine B assay relative to control; conditions: SF-539, 48 h, read-out: Activity; procedure, shortened: as §1
SF-295 = test: Cytotoxicity against human SF295 cells assessed as cell growth at 10 uM after 48 hrs by sulforhodamine B assay relative to control; conditions: SF-295, 48 h, read-out: Activity; procedure, shortened: as §1
SF-268 = test: Cytotoxicity against human SF268 cells assessed as cell growth at 10 uM after 48 hrs by sulforhodamine B assay relative to control; conditions: SF-268, 48 h, read-out: Activity; procedure, shortened: as §1
SW-620 = test: Cytotoxicity against human SW620 cells assessed as cell growth at 10 uM after 48 hrs by sulforhodamine B assay relative to control; conditions: SW-620, 48 h, read-out: Activity; procedure, shortened: as §1
KM12 = test: Cytotoxicity against human KM12 cells assessed as cell growth at 10 uM after 48 hrs by sulforhodamine B assay relative to control; conditions: KM12, 48 h, read-out: Activity; procedure, shortened: as §1
[5] = Cytotoxicity against human HCT15 cells assessed as cell growth at 10 uM after 48 hrs by sulforhodamine B assay relative to control; conditions: HCT-15, 48 h, read-out: Activity; procedure, shortened: as §1
HCT-116 = test: Cytotoxicity against human HCT116 cells assessed as cell growth at 10 uM after 48 hrs by sulforhodamine B assay relative to control; conditions: HCT-116, 48 h, read-out: Activity; procedure, shortened: as §1
A549 = test: Cytotoxicity against human A549 cells assessed as cell growth at 10 uM after 48 hrs by sulforhodamine B assay relative to control; conditions: A549, 48 h, read-out: Activity; procedure, shortened: as §1
HL-60(TB) = test: Cytotoxicity against human HL-60(TB) cells assessed as cell growth at 10 uM after 48 hrs by sulforhodamine B assay relative to control; conditions: HL-60, 48 h, read-out: Activity
Procedure, shortened: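 Suspension line grown in RPMI 1640 with 5% FBS and 2 mM L-glutamine, plated at 5000–40 000 cells/well and preincubated 24 h at 37 °C, 5% CO2. Time-zero plates fixed at dosing. Single 10 μM dose in DMSO for 48 h. Settled cells fixed with TCA (final 16%), then stained with 0.4% SRB, solubilised in 10 mM Tris and read at 515 nm. Growth percentage calculated against time-zero and untreated control.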

786-0 = test: Cytotoxicity against human 786-0 cells assessed as cell growth at 10 uM after 48 hrs by sulforhodamine B assay relative to control; conditions: 786-0, 48 h, read-out: Activity; procedure, shortened: as §1
A498 = test: Cytotoxicity against human A498 cells assessed as cell growth at 10 uM after 48 hrs by sulforhodamine B assay relative to control; conditions: A498, 48 h, read-out: Activity; procedure, shortened: as §1
ACHN = test: Cytotoxicity against human ACHN cells assessed as cell growth at 10 uM after 48 hrs by sulforhodamine B assay relative to control; conditions: read-out: Activity; procedure, shortened: as §1
TK-10 = test: Cytotoxicity against human TK10 cells assessed as cell growth at 10 uM after 48 hrs by sulforhodamine B assay relative to control; conditions: TK-10, 48 h, read-out: Activity; procedure, shortened: as §2
[6] = Cytotoxicity against human UO31 cells assessed as cell growth at 10 uM after 48 hrs by sulforhodamine B assay relative to control; conditions: UO-31, 48 h, read-out: Activity; procedure, shortened: as §2
T47D = test: Cytotoxicity against human T47D cells assessed as cell growth at 10 uM after 48 hrs by sulforhodamine B assay relative to control; conditions: read-out: Activity; procedure, shortened: as §1
MDA-MB-468 = test: Cytotoxicity against human MDA-MB-468 cells assessed as cell growth at 10 uM after 48 hrs by sulforhodamine B assay relative to control; conditions: MDA-MB-468, 48 h, read-out: Activity; procedure, shortened: as §1

## COc1nccc2c(-c3cccc(F)c3)nc(N)nc12
SK-OV-3
  growth at 10 µM: 105%
[1]
  growth at 10 µM: 110%
[2]
  growth at 10 µM: 97.6%
[3]
  growth at 10 µM: 107%
[4]
  growth at 10 µM: 101%
SK-MEL-5
  growth at 10 µM: 108%
SK-MEL-28
  growth at 10 µM: 97%
SK-MEL-2
  growth at 10 µM: 89.5%
MDA-MB-435
  growth at 10 µM: 118%
SNB-75
  growth at 10 µM: 91.1%
SNB-19
  growth at 10 µM: 107%
SF-539
  growth at 10 µM: 97.2%
SF-295
  growth at 10 µM: 97.5%
SF-268
  growth at 10 µM: 108%
SW-620
  growth at 10 µM: 112%
KM12
  growth at 10 µM: 104%
[5]
  growth at 10 µM: 95%
HCT-116
  growth at 10 µM: 104%
A549
  growth at 10 µM: 94.7%
HL-60(TB)
  growth at 10 µM: 92.5%
786-0
  growth at 10 µM: 100%
A498
  growth at 10 µM: 88.5%
ACHN
  growth at 10 µM: 99.7%
TK-10
  growth at 10 µM: 101%
[6]
  growth at 10 µM: 109%
T47D
  growth at 10 µM: 93.5%
MDA-MB-468
  growth at 10 µM: 28.6%
